From the EternaBench riboswitch data

Test system: MS2 coat protein
Test: apparent Kd, MS2 coat protein; higher = weaker binding; RNA-MaP array; FMN 200 µM where present
Outline: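 Designs were transcribed by stalled E. coli RNA polymerase on Illumina sequencing-chip clusters. They were titrated with SNAP-549-labelled MS2 coat protein from 0.7 or 1.5 nM, doubling to 3 µM, in 100 mM Tris-HCl pH 7.5, 80 mM KCl, 4 mM MgCl2, BSA, DTT, yeast tRNA and Tween-20, without and then with constant ligand. The apparent Kd is the median of filtered per-cluster fits after normalisation of green signal to red-channel RNA signal and control-cluster median Fmax.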

[1] = designed as: OFF switch for flavin mononucleotide, no ligand
[2] = ligand present: flavin mononucleotide, designed as: OFF switch for flavin mononucleotide
[3] = designed as: ON switch for flavin mononucleotide, no ligand
[4] = ligand present: flavin mononucleotide, designed as: ON switch for flavin mononucleotide

| Sequence | apparent Kd [1] [nM] | apparent Kd [2] [nM] | apparent Kd [3] [nM] | apparent Kd [4] [nM] |
| --- | --- | --- | --- | --- |
| GACAUUAUAGGAUAUACAUGAGGAUCACCCAUGUCCGGCGGCCACCGCCAUUCACUGUGUAGAAGGGUAGUUUG | 87.9 | 68.8 | – | – |
| ACCAUUUACUAGUUUUCUAUACAUGAGGAUCACCCAUGUUUUGAGGAUAUCAGCGUGAAACACGCUGAGAAGGCAAAACAUUCG | 181 | 342 | – | – |
| GCUAUAGAUGUAGGAUAUCAUAUAGAAGCUAUGUGAGAAGGACAUGAGGAUCACCCAUGUCAAUGGCUGGAGCGAAGUUAUGGC | 30.4 | 35.2 | – | – |
| AAACCUAUAGGAUAUACAUGAGGAUCACCCAUGUUGCGAUUUUUUAGGUAACAGAUCCGUAGAAGGGUAGGUCA | 36.4 | 66.6 | – | – |
| GGCGGCGCGGGCCACCGCAGAACCAGAAGGACAUGAGGAUCACCCAUGUAACAAAACAGGGCGGUGUAGGAUAUGGCAGACCCG | 14.5 | 29.7 | – | – |
| UGUCGGACCAGAGGAUAUUACAUGAGGAUCACCCAUGUAUGAACCAAUAGCUGGAAACAGCAAUGUAAGAAGGCUGCUCCGACA | 9.74 | 105 | – | – |
| CUGUUAUAGGUCCAUUUUUACAACAUGAGGAUCACCCAUGUGCAGGAUAUCGUGUUAAUUUUCAUCGAGAAGGGCAUAGUCACG | 31.5 | 61.2 | – | – |
| GGAUGACAAAGUCAUCCCUGACGAACAUGAGGAUCACCCAUGUAGGAUAUGCUACUCAAAGAGUAGCAGAAGGACAUGUGUCUU | 31.2 | 150 | – | – |
| AUCGACAACAUCAUGGUGGAUCCUGAGGAUAUGAAUAGCUACAUGAGGAUCACCCAUGUCCCGCGUCAGAAGGCAGGUUUGAUC | – | – | 400 | 41.3 |
| UUACACUUGAGGGUCUCCCUUGACAUGAGGAUCACCCAUGUGCAGGAUAUACGUGUGAUGGUAUAGUAGAAGGGCACUCUAUGU | 23 | 29.7 | – | – |
| GGGAAGUAAGGAUAUGCUGCUCGUCACUUGCGUGAUGAGUAGCAGAAGGUACAUGAGGAUCACCCAUGUAAAGA | 29.7 | 26.9 | – | – |
| UAUCCGUCAGUAGGAUAUAUGCCGAGUCAUUGCAUAGAAGGACUGACAUGAGGAUCACCCAUGUCAGAUUGCGCUGGUCUUCCG | 6.24 | 6.68 | – | – |
| AGCACGAAAGUGCAACGAUGUACGAGAAGGACAUGAGGAUCACCCAUGUUGCUGUAACAGCACAUGUAGGAUAUCGUACAUCGA | 166 | 180 | – | – |
| GGAGACCUCGCAGGAUAUGCUGGACUUUGUCCAGCAGAAGGGUGAAAACAUGAGGAUCACCCAUGUAUGGUCUCCAAAUUUAAU | – | – | 1060 | 54.3 |
| UGUGUGUGGCAGGAUAUGCAGGUAGUAGGACGGGUAGAAGGGUCUACAUGAGGAUCACCCAUGUGGCCGGUUGG | 16.8 | 18.1 | – | – |
| AAUCGCAGUGCAGGAUAUCCAAGGUUUGGCGAAGGAGAAGGGCAUGCGACAUGAGGAUCACCCAUGUAAAGUAUGGCGUCCUCU | 231 | 117 | – | – |
| UCAUUUUACACAGGAUAUACUCAUAUACAGUUGUUUGGCUCUUACAUGUUAGUAGAAGGGUGCAACAUGAGGAUCACCCAUGUA | – | – | 621 | 250 |
| UAAUUAUUUGUGGUAAUACACUAUGAGGAUAUCAAGGAAUAUAACAUGAGGAUCACCCAUGUGAAUGAGAAGGCAUUAUUUAUA | – | – | 14.9 | 9.81 |
| UGUCGGAGCAGAGGAUAUACAUGAGGAUCACCCAUGUAAAUGAAAGAUAAGCUGGAAACAGCAAUGUAGAAGGCUGCUCCGACA | 18.4 | 88 | – | – |
| ACACGGUAUGUAGGAUAUGCAUAGCAUUGCUAUGCAGAAGGACAUGAGGAUCACCCAUGUAUGUAUUCCAUACUAAUCCCGUGA | 5.78 | 5.88 | – | – |
| AUAGGUUAAGGAGGAUAUAGAGGGAGACGUACACAUGAGGAUCACCCAUGUAUUUAAUUAGUUUACUAGAAGGCUUAUGAUUGU | – | – | 65.5 | 101 |
| AUAAUGUGAGGAUAUCAGUAAGAAUGCUUCGGCAUUCUUACUGAGAAGGCACAUGAGGAUCACCCAUGUGAUUA | 201 | 964 | – | – |
| AUCAGCACGUGAGGAUAUGCGUCACUGCGUCAGCAGUGUGGUAAGAUCACAUGAGGAUCACCCAUGUAGAAGGCACGAGCUGAU | 34 | 460 | – | – |
| GUAGUUAGUAGAGGAUAUUAGUAUGUGUAAUAUUGAGAAGGUUACAUGAGGAUCACCCAUGUGAUCAAUCACUGUUAAGGUUGC | 6.48 | 6.71 | – | – |
